Assay results: ChEMBL document CHEMBL3351600, “Sulfur, selenium and tellurium pseudopeptides: synthesis and biological evaluation” (Bioorg Med Chem, 2014)

What was measured:
[1] = tested on: Pseudomonas aeruginosa; assay: Antimicrobial activity against Pseudomonas aeruginosa assessed as inhibition at 20 ug/6 mm disk after 1 to 2 days by agar diffusion assay; assay type: functional
Procedure, shortened: (§1)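 Standard agar diffusion: 6-mm paper disks loaded with 20 µg of compound were placed on inoculated plates. Inhibition-zone diameter (mm) was read after 1 and 2 days of growth.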

[2] = Growth inhibition of human OVCAR3 cells after 48 hrs; assay type: functional; settings: OVCAR-3, 48 h
Procedure, shortened: (§2)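 NCI-60 human tumour cell line panel screen run at the US National Cancer Institute under its standard cytotoxicity protocol. It covers leukaemia, NSCLC, colon, CNS, melanoma, ovarian, renal, prostate and breast lines. An initial single-dose test was followed by five-dose testing with 48 h compound exposure.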

[3] = tested on: M14; assay: Growth inhibition of human M14 cells after 48 hrs; assay type: functional; settings: M14, 48 h; procedure, shortened: as §2
[4] = tested on: MDA-MB-435; assay: Growth inhibition of human MDA-MB-435 cells after 48 hrs; assay type: functional; settings: MDA-MB-435, 48 h; procedure, shortened: as §2
[5] = Growth inhibition of human BT549 cells after 48 hrs; assay type: functional; settings: BT-549, 48 h; procedure, shortened: as §2
[6] = Growth inhibition of human UACC257 cells after 48 hrs; assay type: functional; settings: UACC-257, 48 h
Procedure, shortened: (§3)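 Run by the NCI 58-cell-line screen under its standard cytotoxicity protocol. Compounds were first tested at a single dose, then at five doses. Cells were exposed to compound for 48 h.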

[7] = tested on: ACHN; assay: Growth inhibition of human ACHN cells after 48 hrs; assay type: functional; procedure, shortened: as §2
[8] = Growth inhibition of human SF295 cells after 48 hrs; assay type: functional; settings: SF-295, 48 h; procedure, shortened: as §2
[9] = Growth inhibition of human EKVX cells after 48 hrs; assay type: functional; procedure, shortened: as §2
[10] = tested on: Klebsiella pneumoniae; assay: Antimicrobial activity against Klebsiella pneumoniae assessed as inhibition at 20 ug/6 mm disk after 1 to 2 days by agar diffusion assay; assay type: functional; procedure, shortened: as §1
[11] = tested on: U-251; assay: Growth inhibition of human U251 cells after 48 hrs; assay type: functional; settings: U-251, 48 h; procedure, shortened: as §3
[12] = tested on: NCI-H522; assay: Growth inhibition of human NCI-H522 cells after 48 hrs; assay type: functional; settings: NCI-H522, 48 h; procedure, shortened: as §2
[13] = Lipophilicity, log K of the compound by HPLC analysis
[14] = Growth inhibition of human SF539 cells after 48 hrs; assay type: functional; settings: SF-539, 48 h; procedure, shortened: as §2
[15] = Growth inhibition of human OVCAR5 cells after 48 hrs; assay type: functional; settings: OVCAR-5, 48 h; procedure, shortened: as §2
[16] = Cytotoxicity against human fibroblasts assessed as cell viability after 24 hrs incubation by MTT assay; assay type: cell-based; settings: Fibroblast
Procedure, shortened: (§4)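 Cell lines came from DSMZ; primary human fibroblasts served as non-cancer controls. Cells were grown in medium with 10% FCS, seeded at 50,000 cells/ml, and grown 2 days at 37 °C, 10% CO2. Serial dilutions were then added for 24 h. MTT (final 0.5 mg/ml) was added for 2 h. Formazan was pelleted, PBS-washed, dissolved in isopropanol/0.4% HCl and read at 590 nm. Two parallel experiments were run. IC50 was taken as the concentration giving 50% of untreated-control absorbance.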

[17] = tested on: T47D; assay: Growth inhibition of human T47D cells after 48 hrs; assay type: functional; procedure, shortened: as §3
[18] = Growth inhibition of human HOP92 cells after 48 hrs; assay type: functional; settings: HOP-92, 48 h; procedure, shortened: as §2
[19] = Growth inhibition of human MOLT4 cells after 48 hrs; assay type: functional; settings: MOLT-4, 48 h; procedure, shortened: as §2
[20] = tested on: MDA-MB-468; assay: Growth inhibition of human MDA-MB-468 cells after 48 hrs; assay type: functional; settings: MDA-MB-468, 48 h; procedure, shortened: as §2
[21] = tested on: MCF7; assay: Cytotoxicity against human MCF7 cells assessed as cell viability after 24 hrs incubation by MTT assay; assay type: functional, cell-based; settings: MCF7, 24 h; procedure, shortened: as §4
[22] = tested on: Micrococcus luteus; assay: Antimicrobial activity against Micrococcus luteus assessed as inhibition at 20 ug/6 mm disk after 1 to 2 days by agar diffusion assay; assay type: functional; procedure, shortened: as §1
[23] = tested on: Candida albicans; assay: Antimicrobial activity against Candida albicans assessed as inhibition at 20 ug/6 mm disk after 1 to 2 days by agar diffusion assay; assay type: functional; procedure, shortened: as §1
[24] = tested on: K562; assay: Growth inhibition of human K562 cells after 48 hrs; assay type: functional; settings: K562, 48 h; procedure, shortened: as §2
[25] = tested on: A498; assay: Growth inhibition of human A498 cells after 48 hrs; assay type: functional; settings: A498, 48 h; procedure, shortened: as §2
[26] = Growth inhibition of human NCI-ADR-RES cells after 48 hrs; assay type: functional; procedure, shortened: as §2
[27] = tested on: TK-10; assay: Growth inhibition of human TK10 cells after 48 hrs; assay type: functional; settings: TK-10, 48 h; procedure, shortened: as §3
[28] = tested on: HT-29; assay: Growth inhibition of human HT-29 cells after 48 hrs; assay type: functional; settings: HT-29, 48 h; procedure, shortened: as §2
[29] = tested on: KM12; assay: Growth inhibition of human KM12 cells after 48 hrs; assay type: functional; settings: KM12, 48 h; procedure, shortened: as §2
[30] = tested on: MDA-MB-231; assay: Growth inhibition of human MDA-MB-231 cells after 48 hrs; assay type: functional; settings: MDA-MB-231, 48 h; procedure, shortened: as §2
[31] = tested on: A-431; assay: Cytotoxicity against human A431 cells assessed as cell viability after 24 hrs incubation by MTT assay; assay type: functional, cell-based; settings: A-431, 24 h; procedure, shortened: as §4
[32] = tested on: MCF7; assay: Growth inhibition of human MCF7 cells after 48 hrs; assay type: functional; settings: MCF7, 48 h; procedure, shortened: as §2
[33] = Growth inhibition of human PC3 cells after 48 hrs; assay type: functional; settings: PC-3, 48 h; procedure, shortened: as §2
[34] = Growth inhibition of human HCT15 cells after 48 hrs; assay type: functional; settings: HCT-15, 48 h; procedure, shortened: as §2
[35] = read-out: pLC50 (the source's name) (converted)

For COc1ccc(N(CC(=O)NCCC[Te]c2ccccc2)C(=O)CNC(=O)OC(C)(C)C)cc1, the “diameter of the inhibition zone (DIZ)” value [1] was 10 mm, the GI50 [2] was 3.02 µM and the CC50 [2, 35] was 100 µM. It also gave a TGI ([2]; read-out: pTGI (converted)) of 7.94 µM, a GI50 [3] of 3.55 µM and a CC50 [3, 35] of 45.7 µM. For the same molecule, the TGI ([3]; read-out: pTGI (converted)) was 10.7 µM, the GI50 [4] was 3.31 µM and the CC50 [4, 35] was 51.3 µM. It also gave a TGI ([4]; read-out: pTGI (converted)) of 13.5 µM, a GI50 [5] of 1.7 µM and an LC50 (concentration killing 50% of cells) [5] of over 100 µM. For the same molecule, the TGI ([5]; read-out: pTGI (converted)) was 4.9 µM, the GI50 [6] was 8.51 µM and the CC50 [6, 35] was 61.7 µM. The TGI ([6]; read-out: pTGI (converted)) was 24 µM, the GI50 [7] was 1.55 µM and the LC50 [7] was over 100 µM. For the same molecule, the TGI ([7]; read-out: pTGI (converted)) was 8.71 µM, the GI50 [8] was 1.29 µM and the CC50 [8, 35] was over 100 µM. It also gave a TGI ([8]; read-out: pTGI (converted)) of 4.07 µM, a GI50 [9] of 0.324 µM and a CC50 [9, 35] of over 100 µM. For the same molecule, the TGI ([9]; read-out: pTGI (converted)) was 2.34 µM, the Retention_time was 1.548 min and the “diameter of the inhibition zone (DIZ)” value [10] was 12 mm. For the same molecule, the GI50 [11] was 2.4 µM, the CC50 [11, 35] was 49 µM and the TGI ([11]; read-out: pTGI (converted)) was 6.46 µM. The GI50 [12] was 2.57 µM, the CC50 [12, 35] was 56.2 µM and the TGI ([12]; read-out: pTGI (converted)) was 10.5 µM. The “log K” value [13] was 0.05, the GI50 [14] was 2.14 µM and the CC50 [14, 35] was 15.8 µM. The TGI ([14]; read-out: pTGI (converted)) was 4.79 µM, the GI50 [15] was 3.02 µM and the LC50 [15] was 38.9 µM. The TGI ([15]; read-out: pTGI (converted)) was 7.41 µM, the IC50 [16] was 25 µM and the GI50 [17] was 11.2 µM. It also gave an LC50 [17] of over 100 µM, a TGI ([17]; read-out: pTGI (converted)) of 40.7 µM and a GI50 [18] of 2.95 µM. The CC50 [18, 35] was 66.1 µM, the TGI ([18]; read-out: pTGI (converted)) was 4.9 µM and the GI50 [19] was 3.09 µM. It also gave a CC50 [19, 35] of over 100 µM, a TGI ([19]; read-out: pTGI (converted)) of 10 µM and a GI50 [20] of 3.16 µM. It also gave an LC50 [20] of 60.3 µM, a TGI ([20]; read-out: pTGI (converted)) of 11 µM and an IC50 [21] of 5 µM. For the same molecule, the “diameter of the inhibition zone (DIZ)” value [22] was 7 mm, the “diameter of the inhibition zone (DIZ)” value [23] was 0 mm and the GI50 [24] was 5.5 µM. For the same molecule, the CC50 [24, 35] was over 100 µM, the TGI ([24]; read-out: pTGI (converted)) was over 100 µM and the GI50 [25] was 2.29 µM. It also gave an LC50 [25] of 33.9 µM, a TGI ([25]; read-out: pTGI (converted)) of 5.37 µM and a GI50 [26] of 2.88 µM. The LC50 [26] was over 100 µM, the TGI ([26]; read-out: pTGI (converted)) was 7.24 µM and the GI50 [27] was 3.89 µM. It also gave an LC50 [27] of 100 µM, a TGI ([27]; read-out: pTGI (converted)) of 10.7 µM and a GI50 [28] of 3.8 µM. It also gave a CC50 [28, 35] of over 100 µM, a TGI ([28]; read-out: pTGI (converted)) of 13.8 µM and a GI50 [29] of 3.31 µM. The CC50 [29, 35] was 43.7 µM, the TGI ([29]; read-out: pTGI (converted)) was 11.5 µM and the GI50 [30] was 1.91 µM. The TGI ([30]; read-out: pTGI (converted)) was 3.89 µM, the IC50 [31] was 5 µM and the GI50 [32] was 2.57 µM. The LC50 (concentration killing 50% of cells) [32] was 37.2 µM, the TGI ([32]; read-out: pTGI (converted)) was 7.59 µM and the GI50 [33] was 1.7 µM. The LC50 [33] was over 100 µM, the TGI ([33]; read-out: pTGI (converted)) was 10 µM and the GI50 [34] was 3.16 µM. It also gave a CC50 [34, 35] of 93.3 µM and a TGI ([34]; read-out: pTGI (converted)) of 10.5 µM.
